{
  "source": "ChEMBL document CHEMBL5096188",
  "about": "“Quinolinonyl Non-Diketo Acid Derivatives as Inhibitors of HIV-1 Ribonuclease H and Polymerase Functions of Reverse Transcriptase” (J Med Chem, 2021)",
  "note": "The source made the active and inactive calls. No cut-off for these calls is given here.",
  "data": [
    {"target": "T1, Human immunodeficiency virus type 1 reverse transcriptase (Human immunodeficiency virus 1, UniProt Q72547)", "test": "Inhibition of HIV-1 reverse transcriptase associated RNA-dependent DNA polymerase activity using poly(A)-oligo(dT) as template/primer incubated for 30 mins by multilabel counter plate reader analysis", "settings": "not given", "units": {"IC50": "µM"}, "values": [
      {"compound": "O=C(/C=C/c1ccc2c(c1)c(=O)c(C(=O)O)cn2Cc1ccc(F)cc1)c1ccccc1", "IC50": "> 100"}
    ]},
    {"target": "T1, Human immunodeficiency virus type 1 reverse transcriptase", "test": "Inhibition of recombinant His-tagged wild-type HIV-1 group M subtype B BH10 reverse transcriptase-associated RNase H activity harboring p66/p51 hetrodimer expressed in Escherichia coli M15 using GTTTTCTTTTCCCCCCTGAC-30 fluorescein/50-CAAAAGAAAAGGGGGGACUG-30 Dabcyl RNA/DNA template-primer as substrate incubated for 1 hr by multilabel counter plate reader analysis", "settings": "not given", "method_in_brief": "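His-tagged p66/p51 RT was expressed in E. coli M15, with mutations placed in p66 by site-directed mutagenesis. The mix held 50 mM Tris HCl pH 7.8, 6 mM MgCl2, 1 mM DTT, 80 mM KCl, 250 nM fluorescein/Dabcyl RNA/DNA hybrid and serial compound dilutions, with no preincubation. Reactions were started with enzyme (wt, R448A, K451A 20 ng; K540A 40 ng; N474A 500 ng), run 1 h at 37 °C and read at 490/528 nm. Duplicates were repeated at least twice; IC50 is mean ± SD.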", "units": {"IC50": "µM"}, "values": [
      {"compound": "COc1ccc2c(c1)c(=O)c(C(=O)O)cn2Cc1ccc(F)cc1", "IC50": "> 100"},
      {"compound": "O=C(O)c1cn(Cc2ccc(F)cc2)c2ccccc2c1=O", "IC50": "> 100"},
      {"compound": "CCOC(=O)c1cn(Cc2ccc(F)cc2)c2ccc(O)cc2c1=O", "IC50": "> 100"},
      {"compound": "CCOC(=O)c1cn(Cc2ccc(F)cc2)c2ccc(OCCCN(C)C)cc2c1=O", "IC50": "> 100"},
      {"compound": "N#Cc1ccc2c(c1)c(=O)c(C(=O)O)cn2Cc1ccc(F)cc1", "IC50": "> 100"},
      {"compound": "CCOC(=O)c1cn(Cc2ccc(F)cc2)c2ccc(S(C)(=O)=O)cc2c1=O", "IC50": "> 100"},
      {"compound": "O=C(O)c1cn(Cc2ccc(F)cc2)c2ccc(C(F)(F)F)cc2c1=O", "IC50": "> 100"},
      {"compound": "CCOC(=O)c1cn(Cc2ccc(F)cc2)c2ccc(C#N)cc2c1=O", "IC50": "> 100"},
      {"compound": "CCOC(=O)c1cn(Cc2ccc(F)cc2)c2ccc(OCc3ccc(-c4ccccc4)cc3)cc2c1=O", "IC50": "> 100"},
      {"compound": "CCOC(=O)c1cn(Cc2ccc(F)cc2)c2ccc(OC)cc2c1=O", "IC50": "> 100"}
    ]},
    {"system": "not listed separately", "test": "Selectivity index, ratio of CC50 for cytotoxicity against human HeLa-CD4-LTR-beta-gal cells to EC50 for antiviral activity against HIV 1 infected in human HeLa-CD4-LTR-beta-gal cells", "format": "toxicity, cell-based", "settings": "read-out: Ratio CC50/EC50", "method_in_brief": "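Selectivity index is CC50/EC50. Both values come from HeLa-CD4-LTR-β-gal cells at 24 h. EC50 is from β-galactosidase readout after infection with in-house HIV-1 (H9-laï coculture). CC50 is from the CellTiter 96 AQueous One proliferation assay.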", "values": [
      {"compound": "CCOC(=O)/C=C/C(=O)/C=C/c1cccn1Cc1ccccc1Cl", "selectivity ratio": "> 13.7"}
    ]},
    {"target": "Human immunodeficiency virus type 1 integrase (Human immunodeficiency virus 1, UniProt Q7ZJM1)", "sequence (Q7ZJM1 whole entry)": "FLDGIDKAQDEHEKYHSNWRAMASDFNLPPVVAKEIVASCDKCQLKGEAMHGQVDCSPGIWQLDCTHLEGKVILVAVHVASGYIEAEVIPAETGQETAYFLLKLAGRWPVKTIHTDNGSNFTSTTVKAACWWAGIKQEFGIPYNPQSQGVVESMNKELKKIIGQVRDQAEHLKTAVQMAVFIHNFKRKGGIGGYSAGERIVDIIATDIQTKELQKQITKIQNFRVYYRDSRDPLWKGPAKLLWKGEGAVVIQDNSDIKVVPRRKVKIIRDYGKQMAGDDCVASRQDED", "test": "Inhibition of recombinant His-tagged HIV-1 NL4-3 integrase expressed in Escherichia coli BL21 pLys using GTGTGGAAAATCTCTAGCA/ACTGCTAGAGATTTTCCACAC as DNA substrate incubated for 2 hrs by densitometric analysis", "settings": "not given", "units": {"IC50": "µM"}, "values": [
      {"compound": "CCOC(=O)/C=C/C(=O)/C=C/c1cccn1Cc1ccccc1Cl", "IC50": "> 100"},
      {"compound": "O=C(O)c1cn(Cc2ccc(F)cc2)c2ccc(OCc3ccc4c(c3)OCO4)cc2c1=O", "IC50": "> 100"},
      {"compound": "O=C(O)c1cn(Cc2ccc(F)cc2)c2ccc(OCc3cccc4ccccc34)cc2c1=O", "IC50": "> 100"},
      {"compound": "CCOC(=O)c1cn(Cc2ccc(F)cc2)c2ccc(C(C)=O)cc2c1=O", "IC50": "> 100"},
      {"compound": "O=C(O)c1cn(Cc2ccc(F)cc2)c2ccc(OCc3cccc(Cl)c3Cl)cc2c1=O", "IC50": "> 100"},
      {"compound": "CC(=O)c1ccc2c(c1)c(=O)c(C(=O)O)cn2Cc1ccc(F)cc1", "IC50": "> 100"},
      {"compound": "O=C(O)c1cn(Cc2ccc(F)cc2)c2ccc(OCc3ccc(-c4ccccc4)cc3)cc2c1=O", "IC50": "> 250"}
    ]},
    {"system": "not listed separately", "test": "Metal chelating activity assessed as Mg2+-compound complex formation at 4.1 x 10^-5 M by UV-visible spectrophotometric titration analysis", "settings": "dose 4.1 10^-5M", "method_in_brief": "(§1)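 Compound in absolute ethanol, titrated with MgCl2 stock solutions (4 10–5 to 0.2 M, diluted in ethanol). UV–vis spectra were recorded from 230 to 370 or 600 nm against ethanol in a 1 cm quartz cuvette, in triplicate. Stoichiometry was found by Job's method using equimolar metal/ligand mixtures. ΔA was plotted against ligand mole fraction, and the maximum was located by linear regression.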", "values": [
      {"compound": "CCOC(=O)c1cn(Cc2ccc(F)cc2)c2ccc(OCc3cccc4ccccc34)cc2c1=O", "Activity": "Active"}
    ]},
    {"system": "not listed separately", "test": "Metal chelating activity assessed as Mg2+-compound complex formation at 3.8 x 10^-5M by UV-visible spectrophotometric titration analysis", "settings": "dose 3.8 10^-5M", "method_in_brief": "as §1", "values": [
      {"compound": "O=C(O)c1cn(Cc2ccc(F)cc2)c2ccc(OCc3cccc4ccccc34)cc2c1=O", "Activity": "Active"}
    ]}
  ]
}
